Data as given in ChEMBL document CHEMBL1132235, “Thioamides: synthesis, stability, and immunological activities of thioanalogues of Imreg. Preparation of new thioacylating agents using fluorobenzimidazolone derivatives” (1999).

Legend:
[1] = tested on: Mus musculus; assay: In vivo functional activity against Blood Immunophenotyping in mice at 50 mg/kg dose using NK+ as cell subset
In short: (§1)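 Female C57BL/6 mice, 6–8 weeks old, groups of seven, dosed i.p. once daily for four consecutive days (0, 50, 100 or 125 mg/kg) and sacrificed on day 5. Blood and spleen cells were lysed in ACK buffer (pH 7.3, 5 min), washed in PBS and stained 45 min on ice with FITC/PE surface-marker antibodies. Cells were fixed in 1% paraformaldehyde and read by flow cytometry. Values are relative subset percentages, compared by unpaired t test.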

[2] = tested on: Mus musculus; assay: In vivo functional activity against spleen Immunophenotyping in mice at 50 mg/kg dose using NK+CD3+ as cell subset; in short: as §1
[3] = tested on: Mus musculus; assay: In vivo functional activity against spleen Immunophenotyping in mice at 0 mg/kg dose using LY5+ as cell subset; in short: as §1
[4] = tested on: Mus musculus; assay: In vivo functional activity against spleen Immunophenotyping in mice at 125 mg/kg dose using TCR+ as cell subset; in short: as §1
[5] = tested on: Mus musculus; assay: In vivo functional activity against spleen Immunophenotyping in mice at 125 mg/kg dose using LY5+ as cell subset; in short: as §1
[6] = tested on: Mus musculus; assay: In vivo functional activity against spleen Immunophenotyping in mice at 50 mg/kg dose using LY5+ as cell subset; in short: as §1
[7] = tested on: Mus musculus; assay: In vivo functional activity against Blood Immunophenotyping in mice at 50 mg/kg dose using CD4+CD45+ as cell subset; in short: as §1
[8] = tested on: Mus musculus; assay: In vivo functional activity against spleen Immunophenotyping in mice at 100 mg/kg dose using TCR+ as cell subset; in short: as §1
[9] = tested on: Mus musculus; assay: In vivo functional activity against spleen Immunophenotyping in mice at 0 mg/kg dose using NK+CD3+ as cell subset; in short: as §1
[10] = tested on: Mus musculus; assay: In vivo functional activity against spleen Immunophenotyping in mice at 50 mg/kg dose using TCR+ as cell subset; in short: as §1
[11] = tested on: Mus musculus; assay: In vivo functional activity against spleen Immunophenotyping in mice at 125 mg/kg dose using CD4+CD45+ as cell subset; in short: as §1
[12] = tested on: Mus musculus; assay: In vivo functional activity against spleen Immunophenotyping in mice at 50 mg/kg dose using CD4+CD45+ as cell subset; in short: as §1
[13] = tested on: Mus musculus; assay: In vivo functional activity against spleen Immunophenotyping in mice at 0 mg/kg dose using CD8+CD45+ as cell subset; in short: as §1
[14] = tested on: Mus musculus; assay: In vivo functional activity against spleen Immunophenotyping in mice at 0 mg/kg dose using TCR+ as cell subset; in short: as §1
[15] = tested on: Mus musculus; assay: In vivo functional activity against Blood Immunophenotyping in mice at 0 mg/kg dose using CD4+CD45+ as cell subset; in short: as §1
[16] = tested on: Mus musculus; assay: In vivo functional activity against spleen Immunophenotyping in mice at 100 mg/kg dose using CD4+CD45+ as cell subset; in short: as §1
[17] = tested on: Mus musculus; assay: In vivo functional activity against Blood Immunophenotyping in mice at 125 mg/kg dose using CD4+CD45+ as cell subset; in short: as §1
[18] = tested on: Mus musculus; assay: In vivo functional activity against spleen Immunophenotyping in mice at 0 mg/kg dose using CD4+CD45+ as cell subset; in short: as §1
[19] = tested on: Mus musculus; assay: In vivo functional activity against Blood Immunophenotyping in mice at 100 mg/kg dose using CD4+CD45+ as cell subset (value in parentheses indicate P value); in short: as §1
[20] = tested on: Mus musculus; assay: In vivo functional activity against spleen Immunophenotyping in mice at 100 mg/kg dose using LY5+ as cell subset; in short: as §1
[21] = tested on: Mus musculus; assay: In vivo functional activity against spleen Immunophenotyping in mice at 100 mg/kg dose using CD8+CD45+ as cell subset; in short: as §1
[22] = tested on: Mus musculus; assay: In vivo functional activity against spleen Immunophenotyping in mice at 50 mg/kg dose using CD8+CD45+ as cell subset; in short: as §1
[23] = tested on: Mus musculus; assay: In vivo functional activity against spleen Immunophenotyping in mice at 125 mg/kg dose using CD8+CD45+ as cell subset; in short: as §1
[24] = tested on: Mus musculus; assay: In vivo functional activity against spleen Immunophenotyping in mice at 100 mg/kg dose using NK+CD3+ as cell subset; in short: as §1
[25] = tested on: Mus musculus; assay: In vivo functional activity against spleen Immunophenotyping in mice at 125 mg/kg dose using NK+CD3+ as cell subset; in short: as §1
[26] = tested on: Mus musculus; assay: In vivo functional activity against Blood Immunophenotyping in mice at 100 mg/kg dose using NK+ as cell subset; in short: as §1
[27] = tested on: Mus musculus; assay: In vivo functional activity against Blood Immunophenotyping in mice at 125 mg/kg dose using NK+ as cell subset; in short: as §1
[28] = tested on: Mus musculus; assay: In vivo functional activity against Blood Immunophenotyping in mice at 0 mg/kg dose using NK+ as cell subset; in short: as §1

N[C@@H](Cc1ccc(O)cc1)/C(S)=N/CC(=O)NCC(=O)O
Activity [1]: 6.37 | Activity [2]: 2.7 | Activity [3]: 38.03 | Activity [4]: 43.59 | Activity [5]: 50.71 | Activity [6]: 38.56 | Activity [7]: 23.94 | Activity [8]: 52.63 | Activity [9]: 2.37 | Activity [10]: 59.07 | Activity [11]: 31.93 | Activity [12]: 43.1 | Activity [13]: 4.97 | Activity [14]: 58.54 | Activity [15]: 22.56 | Activity [16]: 34.63 | Activity [17]: 28.89 | Activity [18]: 41.73 | Activity [19]: 22.9 | Activity [20]: 40.79 | Activity [21]: 6.93 | Activity [22]: 5.77 | Activity [23]: 5.46 | Activity [24]: 2.99 | Activity [25]: 3.37 | Activity [26]: 5.84 | Activity [27]: 6.29 | Activity [28]: 8
